Calls of active or inactive are those of the source.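 Rule for the calls, unless noted: active = potentiation averaged over duplicate wells exceeding buffer-only control mean by more than 3 SD; inactive = the rest.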

The record followed here is PubChem BioAssay.

Potassium voltage-gated channel subfamily KQT member 1 (Homo sapiens), sequence (P51787 whole entry, looked up): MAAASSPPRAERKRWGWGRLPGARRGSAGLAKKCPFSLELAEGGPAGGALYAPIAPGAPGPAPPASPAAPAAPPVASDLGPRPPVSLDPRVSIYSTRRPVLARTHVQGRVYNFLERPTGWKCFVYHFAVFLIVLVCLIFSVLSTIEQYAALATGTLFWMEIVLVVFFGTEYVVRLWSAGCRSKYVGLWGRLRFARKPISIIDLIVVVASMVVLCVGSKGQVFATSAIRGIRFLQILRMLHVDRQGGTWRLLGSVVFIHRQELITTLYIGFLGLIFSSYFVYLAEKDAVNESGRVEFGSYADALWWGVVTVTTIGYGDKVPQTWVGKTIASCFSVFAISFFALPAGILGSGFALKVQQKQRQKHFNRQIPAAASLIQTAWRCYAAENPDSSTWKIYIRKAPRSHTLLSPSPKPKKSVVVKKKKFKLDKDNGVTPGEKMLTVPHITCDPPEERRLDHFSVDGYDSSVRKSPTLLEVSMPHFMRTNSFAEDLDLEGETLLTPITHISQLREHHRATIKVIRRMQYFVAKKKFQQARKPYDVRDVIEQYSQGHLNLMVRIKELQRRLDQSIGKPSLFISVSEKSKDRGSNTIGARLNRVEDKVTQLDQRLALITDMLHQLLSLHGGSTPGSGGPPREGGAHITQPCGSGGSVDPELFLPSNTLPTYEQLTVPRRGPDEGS

System in one experiment: not listed separately
Nature of the experiment: nonspecific flux increase, KCNQ1-free cells – parental CHO cells, counter-screen for KCNQ1 potentiator project (AID 493006;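 active = duplicate-averaged activation above buffer control mean plus 5 SD of those controls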). Conditions: parental CHO-K1 cells, FluxOR thallium flux, at 10 µM; hits give high values. The essentials: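 Test system: parental CHO-K1 cells, FluxOR dye-loaded / Probe or stimulus: potassium plus thallium depolarizing stimulus, 5x stock 12.5 mM K2SO4, Tl2SO4 / Timing: overnight 37 °C plating, 90 min dye, 20 min dark compound / Measured by: kinetic thallium-flux fluorescence / Read-out: max-minus-min fluorescence over baseline, percent of buffer-to-R-L3 span / Benchmarks: buffer and R-L3 controls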
(In general: Counterscreens check selectivity or assay interference.)
As for `CSC(C(=O)c1cc2ccccc2o1)c1ccccc1` (stereo not given), the outcome was inactive.

Turning to `Cc1cc(C(=O)N/N=C/c2cccs2)no1`, the result was inactive.

As to `Cc1cccc(NC(=S)N/N=C(\c2ccccc2)C(C)C)c1`, the result was inactive.

`O=C(CC(=O)c1ccccc1O)c1cccc(F)c1`: the activation was 164% (active).

Take `CS(=O)(=O)N1CCN(c2ccccc2NC(=O)CSc2nnc(-c3ccco3)o2)CC1`: the outcome was inactive.

With `O=C(NC(=S)N1CCCC1)c1ccc(Cl)cc1`, the activation is 150% (active).

As to `Cc1ccc(C(=O)NNC(=O)CCCCC(=O)NNC(=O)c2ccc(C)cc2)cc1`, the result was inactive.

Regarding `CN(C)S(=O)(=O)c1ccc(Cl)c(NC(=O)CN2CCCCCC2)c1`, the result was inactive.

For the molecule `O=C(COC(=O)CNC(=O)c1ccc(Cl)cc1Cl)Nc1cccc(S(=O)(=O)N2CCCC2)c1`, the result was inactive.

As for `COc1cc(/C=N/NC(=O)c2ccoc2C)ccc1OCCN1CCCCC1`, the outcome was inactive.

With `CCc1ccc(S(=O)(=O)NC(=S)NC2CCCCC2)cc1`, the activation is 330% (active).

`COc1cccc(C=O)c1OCCCOc1cccc2cccnc12`: the outcome was inactive.

With `Cc1ccc2nsnc2c1S(=O)(=O)Nc1cccc2nsnc12`, the activation was 143% (active).

Take `CCOC(=O)c1n[nH]n2c1nc(=S)c1ccccc12`: the activation is 260% (active).

Regarding `CCCNC1=CC(=O)CC(C)(C)C1`, the outcome was inactive.

Regarding `COC(=O)[C@@H]1CCCN1C(=O)CCc1nnc(CCC2CCCCC2)o1`, the outcome was inactive.

Turning to `CC(C)c1nc2sc3c(=S)nc[nH]c3c2c2c1CCC2`, the activation was 247% (active).

Take `O=C(c1ccc(COc2ccc(Cl)cc2)o1)N1CCN(Cc2ccc3c(c2)OCO3)CC1`: the result was inactive.

Turning to `O=C(/C=C/c1ccc(Br)cc1)NC(=S)Nc1ccc(S(=O)(=O)Nc2nccs2)cc1`, the outcome was inactive.

Take `CN1C(=O)NC(c2ccc(O)cc2)C(C(=O)c2cccs2)C1(O)C(F)(F)F` (stereo not given): the outcome was inactive.

`O=C(Nc1nnc(-c2ccc3c(c2)CCCC3)o1)c1c(F)cccc1F`: the activation is 148% (active).

Consider `O=C(N/N=C/c1ccccn1)c1cc(-c2ccc(Br)cc2)nc2ccccc12`, for which the activation was 142% (active).

As for `CCSc1nnc(NC(=O)C2C3C=CC(C3)C2C(=O)O)s1` (stereo not given), the outcome was inactive.

Take `COc1ccc(-c2cc3nc(C)c(CCC(=O)NC(C)CCc4ccco4)c(C)n3n2)c(OC)c1` (stereo not given): the outcome was inactive.

Consider `COC(=O)c1ccccc1NC(=O)Cn1c(=O)n(Cc2ccccc2)c(=O)c2c(C)c(C)sc21`, for which the outcome was inactive.

As for `CC1=NN(C(=O)c2csc(C(C)C)c2)C(O)(C(F)(F)F)C1` (stereo not given), the activation was 164% (active).

Regarding `CC(OC(=O)CC1Sc2ccccc2NC1=O)C(=O)NC1CCCC1` (stereo not given), the result was inactive.

As for `O=C(c1ccccc1[N+](=O)[O-])N1CCN(c2ccc(N3CCOCC3)nn2)CC1`, the outcome was inactive.

For `COc1cc(CNCc2ccccn2)ccc1OCc1c(Cl)cccc1Cl`, the result was inactive.

On to `CCCn1c(=S)[nH]c2ccc(C(F)(F)F)cc21`, for which the activation is 158% (active).

For the molecule `NC(=O)NC(=O)C[n+]1cccc(/C=N/O)c1`, the result was inactive.

Regarding `COc1cc(OC)cc(C(=O)Nc2nnc(SCC(=O)NCc3ccco3)s2)c1`, the activation was 150% (active).

On to `N#Cc1cn(CC(=O)NCC2CCCO2)c2ccccc12` (stereo not given), for which the result was inactive.

For `Fc1ccc(-n2nnc(-c3ccccc3)n2)cc1`, the outcome was inactive.

Regarding `Oc1c(N=NC(=S)Nc2ccccc2F)c2ccccc2n1Cc1ccccc1F`, the activation is 142% (active).

Take `O=C(O)c1cnn(-c2ccccc2)c1-c1ccncc1`: the activation was 145% (active).

In the case of `Cc1ccc(C(=O)N/C(=C\c2ccc(-c3ccccc3[N+](=O)[O-])o2)C(=O)NCCCN2CCOCC2)cc1`, the outcome was inactive.

With `Cc1ccc2cccnc2c1NC(=S)NC(=O)c1ccccc1`, the outcome was inactive.

As to `COc1ccc(-n2nc(C(=O)NCC(=O)N3CCC(C(N)=O)CC3)c3ccccc3c2=O)cc1`, the outcome was inactive.

Regarding `O=C(NCc1cccs1)C1CC(c2ccccc2O)=NO1` (stereo not given), the outcome was inactive.

The target in the next experiment is Potassium voltage-gated channel subfamily KQT member 1 (Homo sapiens) (UniProt P51787). Nature of the experiment: enhancement of KCNQ1 channel thallium flux – FluxOR thallium flux, CHO cells, duplicates, confirmation (AID 493007).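 For outcome: cells depolarized by a potassium plus thallium sulfate stimulus after compound.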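 For potentiation: 0% = buffer-only wells and 100% = R-L3 activator control.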 Conditions: KCNQ1 cell line, FluxOR thallium flux fluorescence, at 10 µM; hits give high values, % of reference activator effect, buffer zero. In a few lines:
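Assay system: CHO cells carrying KCNQ1 | Controls: Buffer and R-L3 controls | Schedule: FluxOR dye loading 90 min, compound exposure 20 min, room temperature | Read-out: Baseline-normalized fluorescence change, percent of buffer-to-R-L3 range | Replicates: Each compound tested in duplicate | Technique: Kinetic thallium influx fluorescence with FluxOR dye, 10 s baseline, 110 s post-stimulus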
As to `CSC(C(=O)c1cc2ccccc2o1)c1ccccc1` (stereo not given), the result was inactive.

For `Cc1cc(C(=O)N/N=C/c2cccs2)no1`, the outcome was inactive.

As to `Cc1cccc(NC(=S)N/N=C(\c2ccccc2)C(C)C)c1`, the potentiation is 32% (active).

In the case of `O=C(CC(=O)c1ccccc1O)c1cccc(F)c1`, the potentiation is 50.5% (active).

Consider `CS(=O)(=O)N1CCN(c2ccccc2NC(=O)CSc2nnc(-c3ccco3)o2)CC1`, for which the outcome was inactive.

For `O=C(NC(=S)N1CCCC1)c1ccc(Cl)cc1`, the outcome was inactive.

As to `Cc1ccc(C(=O)NNC(=O)CCCCC(=O)NNC(=O)c2ccc(C)cc2)cc1`, the result was inactive.

Turning to `CN(C)S(=O)(=O)c1ccc(Cl)c(NC(=O)CN2CCCCCC2)c1`, the outcome was inactive.

`O=C(COC(=O)CNC(=O)c1ccc(Cl)cc1Cl)Nc1cccc(S(=O)(=O)N2CCCC2)c1`: the result was inactive.

With `COc1cc(/C=N/NC(=O)c2ccoc2C)ccc1OCCN1CCCCC1`, the potentiation is 23.5% (active).

Take `CCc1ccc(S(=O)(=O)NC(=S)NC2CCCCC2)cc1`: the potentiation is 108% (active).

Turning to `COc1cccc(C=O)c1OCCCOc1cccc2cccnc12`, the outcome was inactive.

For `Cc1ccc2nsnc2c1S(=O)(=O)Nc1cccc2nsnc12`, the potentiation is 26% (active).

Take `CCOC(=O)c1n[nH]n2c1nc(=S)c1ccccc12`: the potentiation was 54.5% (active).

With `CCCNC1=CC(=O)CC(C)(C)C1`, the outcome was inactive.

Regarding `COC(=O)[C@@H]1CCCN1C(=O)CCc1nnc(CCC2CCCCC2)o1`, the result was inactive.

Turning to `CC(C)c1nc2sc3c(=S)nc[nH]c3c2c2c1CCC2`, the potentiation is 194% (active).

In the case of `O=C(c1ccc(COc2ccc(Cl)cc2)o1)N1CCN(Cc2ccc3c(c2)OCO3)CC1`, the potentiation is 25% (active).

On to `O=C(/C=C/c1ccc(Br)cc1)NC(=S)Nc1ccc(S(=O)(=O)Nc2nccs2)cc1`, for which the outcome was inactive.

As for `CN1C(=O)NC(c2ccc(O)cc2)C(C(=O)c2cccs2)C1(O)C(F)(F)F` (stereo not given), the result was inactive.

As to `O=C(Nc1nnc(-c2ccc3c(c2)CCCC3)o1)c1c(F)cccc1F`, the potentiation is 25% (active).

With `O=C(N/N=C/c1ccccn1)c1cc(-c2ccc(Br)cc2)nc2ccccc12`, the potentiation was 51.5% (active).

Regarding `CCSc1nnc(NC(=O)C2C3C=CC(C3)C2C(=O)O)s1` (stereo not given), the result was inactive.

Turning to `COc1ccc(-c2cc3nc(C)c(CCC(=O)NC(C)CCc4ccco4)c(C)n3n2)c(OC)c1` (stereo not given), the outcome was inactive.

Take `COC(=O)c1ccccc1NC(=O)Cn1c(=O)n(Cc2ccccc2)c(=O)c2c(C)c(C)sc21`: the outcome was inactive.

For the molecule `CC1=NN(C(=O)c2csc(C(C)C)c2)C(O)(C(F)(F)F)C1` (stereo not given), the potentiation is 61.5% (active).

On to `CC(OC(=O)CC1Sc2ccccc2NC1=O)C(=O)NC1CCCC1` (stereo not given), for which the outcome was inactive.

In the case of `O=C(c1ccccc1[N+](=O)[O-])N1CCN(c2ccc(N3CCOCC3)nn2)CC1`, the result was inactive.

As to `COc1cc(CNCc2ccccn2)ccc1OCc1c(Cl)cccc1Cl`, the result was inactive.

For the molecule `CCCn1c(=S)[nH]c2ccc(C(F)(F)F)cc21`, the outcome was inactive.

`NC(=O)NC(=O)C[n+]1cccc(/C=N/O)c1`: the result was inactive.

As for `COc1cc(OC)cc(C(=O)Nc2nnc(SCC(=O)NCc3ccco3)s2)c1`, the potentiation is 30% (active).

With `N#Cc1cn(CC(=O)NCC2CCCO2)c2ccccc12` (stereo not given), the result was inactive.

In the case of `Fc1ccc(-n2nnc(-c3ccccc3)n2)cc1`, the result was inactive.

In the case of `Oc1c(N=NC(=S)Nc2ccccc2F)c2ccccc2n1Cc1ccccc1F`, the potentiation was 64% (active).

Turning to `O=C(O)c1cnn(-c2ccccc2)c1-c1ccncc1`, the potentiation was 84% (active).

`Cc1ccc(C(=O)N/C(=C\c2ccc(-c3ccccc3[N+](=O)[O-])o2)C(=O)NCCCN2CCOCC2)cc1`: the outcome was inactive.

Consider `Cc1ccc2cccnc2c1NC(=S)NC(=O)c1ccccc1`, for which the outcome was inactive.

As to `COc1ccc(-n2nc(C(=O)NCC(=O)N3CCC(C(N)=O)CC3)c3ccccc3c2=O)cc1`, the outcome was inactive.

`O=C(NCc1cccs1)C1CC(c2ccccc2O)=NO1` (stereo not given): the result was inactive.
